These results are taken from ChEMBL document CHEMBL1125862, “(1S)-1-(aminomethyl)-2-(arylacetyl)-1,2,3,4-tetrahydroisoquinoline and heterocycle-condensed tetrahydropyridine derivatives: members of a novel class of very potent kappa opioid analgesics” (J Med Chem, 1991).

Assay [1] has as its system Mus musculus. The assay is described as follows: In vivo antinociceptive activity in mouse tail flick test following p.o. administration. Type of assay: functional.
Assay [2] relates to Mus musculus. The assay is described as follows: In vivo antinociceptive activity using mouse tail flick test, subcutaneous administration. Type of assay: functional. (Thermal pain tests record how soon the animal reacts.)
Assay [3] concerns Mus musculus. The assay is described as follows: Phenyl-p-benzoquinone-induced abdominal constriction after subcutaneous administration in mouse (in vivo). Type of assay: functional, Abdomen. The method, boiled down: (§1)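 Mice given test agent subcutaneously, with 10 animals per dose, then challenged with phenyl-p-benzoquinone. Abdominal constrictions counted over an 8-min observation period. Percentage inhibition calculated as 1 − (T/C) × 100, with T the treated-group mean and C the control-group mean count.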

Assay [4] has as its system Mus musculus. The assay is described as follows: Concentration required for 50% inhibition of abdominal constrictions by phenyl-p-benzoquinone-induced abdominal constriction given sc in mouse. The assay is classed as functional, Abdomen. In short, it runs like this: as §1
The target of assay [5] is Mu-type opioid receptor (Cavia porcellus, UniProt P97266). The assay is described as follows: Affinity for opioid receptor mu sites.
Assay [6] addresses Kappa-type opioid receptor (Cavia porcellus, UniProt P41144). The assay is described as follows: Displacement of [3H]-BRL 52537 from opioid receptor kappa site in guinea pig.
The mark [7] stands for this setting: Mus musculus, Tail, po, read-out: ED50.
Setting [8] is: Mus musculus, Tail, sc, read-out: ED50.
Setting [9] is: Mus musculus, Abdomen, sc, read-out: ED50.

SMILES strings stand for the structures. Some results are limits rather than exact numbers.

Sequence of Mu-type opioid receptor (P97266 whole entry): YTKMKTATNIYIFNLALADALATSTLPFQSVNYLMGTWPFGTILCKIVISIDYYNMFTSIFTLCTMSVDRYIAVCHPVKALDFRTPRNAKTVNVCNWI
Sequence of Kappa-type opioid receptor (P41144 whole entry): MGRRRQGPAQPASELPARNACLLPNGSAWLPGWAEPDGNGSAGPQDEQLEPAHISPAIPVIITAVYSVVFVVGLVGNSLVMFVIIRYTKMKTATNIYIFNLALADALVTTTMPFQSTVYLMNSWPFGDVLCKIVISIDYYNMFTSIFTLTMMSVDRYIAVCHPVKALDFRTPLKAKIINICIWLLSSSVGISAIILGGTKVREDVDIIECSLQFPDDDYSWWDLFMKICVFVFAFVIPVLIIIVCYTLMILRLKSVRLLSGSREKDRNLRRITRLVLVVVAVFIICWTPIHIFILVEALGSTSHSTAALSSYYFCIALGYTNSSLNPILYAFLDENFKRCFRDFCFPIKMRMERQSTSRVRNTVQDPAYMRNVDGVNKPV

For `O=C(Cc1ccc(Cl)c(Cl)c1)N1CCc2ccccc2C1CN1CCCC1` (stereo not drawn), the ED50 in assay [1] (setting [7]) came out at 0.626 µmol/kg; in assay [2] (setting [8]), 0.036 µmol/kg; in assay [3] (setting [9]) it was 0.025 µmol/kg.
With `O=C(Cc1ccc(C(F)(F)F)cc1)N1CCc2ccccc2C1CN1CCCC1` (racemic), the ED50 in assay [1] (setting [7]) was determined as 0.467 µmol/kg; in assay [2] (setting [8]), 0.074 µmol/kg; in assay [4] (setting [9]) it was 0.027 µmol/kg.
As for `O=C(Cc1ccc(Cl)c(Cl)c1)N1CCc2ccccc2C1CN1CCCCCCC1` (racemic), the ED50 in assay [2] (setting [8]) was greater than 22 µmol/kg.
As to `O=C(Cc1ccc([N+](=O)[O-])cc1)N1CCc2ccccc2C1CN1CCCC1` (racemic), the ED50 in assay [1] (setting [7]) was 0.409 µmol/kg; in assay [2] (setting [8]), 0.038 µmol/kg.
As for `O=C(Cc1ccc(Cl)c(Cl)c1)N1CCc2ccsc2C1CN1CCCC1` (stereo not drawn), the results for the ED50 in assay [1] (setting [7]) and in assay [2] (setting [8]) were 1.59 µmol/kg and 0.073 µmol/kg, respectively. Also, the Ki (commonly a measure of affinity in units of concentration, obtained from inhibition or displacement) in assay [5] amounted to 0.047 µM; in assay [6] it was 0.00046 µM.
As for `O=C(Cc1ccc(C(F)(F)F)cc1)N1CCc2ccccc2C1CN1CCCCC1` (single isomer, unassigned; (-)), the ED50 in assay [1] (setting [7]) turned out to be 3.84 µmol/kg; in assay [2] (setting [8]), 0.168 µmol/kg; in assay [4] (setting [9]) it was 0.06 µmol/kg. Also, the Ki was 0.231 µM in assay [5] and 0.00062 µM in assay [6].
Consider `O=C(Cc1ccc(Cl)c(Cl)c1)N1CCc2ccccc2C1CN1CCCC1.O=C(O)C(O)C(O)C(=O)O` (stereo not drawn), for which the ED50 in assay [1] worked out at 0.544 µM/kg; in assay [2], 0.02 µM/kg; in assay [3], 0.017 µM/kg.
As for `C=CCN(C)CC1c2ccccc2CCN1C(=O)Cc1ccc(Cl)c(Cl)c1` (racemic), the ED50 in assay [1] (setting [7]) is 6.88 µmol/kg; in assay [2] (setting [8]) it was 0.521 µmol/kg.
`O=C(Cc1ccc(Cl)c(Cl)c1)N1CCc2ccccc2C1CN1CCC1` (stereo not drawn): the ED50 in assay [2] (setting [8]) turned out to be 23.2 µmol/kg.
`O=C(Cc1ccccc1[N+](=O)[O-])N1CCc2ccccc2C1CN1CCCC1` (racemic): in assay [2] (setting [8]), the ED50 was greater than 21 µmol/kg.
As to `O=C(Cc1ccc(Cl)c(Cl)c1)N1Cc2ccccc2CC1CN1CCCC1` (stereo not drawn), the ED50 in assay [2] (setting [8]) is 8.23 µmol/kg.
On the same count and under the same terms, the result for `CN(CC1CC1)CC1c2ccccc2CCN1C(=O)Cc1ccc(Cl)c(Cl)c1` (racemic) reads 3.39 µmol/kg.
Regarding `O=C(Cc1cccc([N+](=O)[O-])c1)N1CCc2ccccc2C1CN1CCCC1` (racemic), the results for the ED50 in assay [1] (setting [7]) and in assay [2] (setting [8]) were 5.26 µmol/kg and 0.105 µmol/kg, respectively.
For the molecule `O=C(Cc1ccc(Cl)c(Cl)c1)N1CCc2sccc2C1CN1CCCC1` (stereo not drawn), the results for the ED50 in assay [1] (setting [7]) and in assay [2] (setting [8]) were 0.945 µmol/kg and 0.018 µmol/kg, respectively. Further, the figures for the Ki in assay [5] and in assay [6] were 0.0472 µM and 0.00022 µM, respectively.
With `O=C(Cc1ccc(C(F)(F)F)cc1)N1CCc2ccccc2[C@H]1CN1CCCC1` (stereo in doubt; 30), the ED50 in assay [1] (setting [7]) turned out to be 0.25 µmol/kg; in assay [2], 0.032 µM/kg; in assay [4] (setting [9]), 0.015 µmol/kg. The Ki in assay [5] was found to be 0.0107 µM; in assay [6], 0.00024 µM.
Consider `O=C(Cc1ccc(Cl)c(Cl)c1)N1CCc2ccccc2C1CN1CCCCC1` (racemic), for which the ED50 came out at 5.16 µmol/kg in assay [1] (setting [7]), 0.359 µmol/kg in assay [2] (setting [8]) and 0.101 µmol/kg in assay [3] (setting [9]).
As to `O=C(Cc1ccc(Cl)c(Cl)c1)N1CCc2sccc2C1CN1CCCCC1` (stereo not drawn), the figures for the ED50 in assay [1] (setting [7]), in assay [2] (setting [8]) and in assay [3] (setting [9]) were 2.75 µmol/kg, 0.096 µmol/kg and 0.024 µmol/kg, respectively. Moreover, the Ki was 0.445 µM in assay [5] and 0.00047 µM in assay [6].
Turning to `O=C(Cc1ccc(Cl)c(Cl)c1)N1c2ccccc2CCC1CN1CCCC1` (stereo not drawn), in assay [2] (setting [8]), the ED50 was greater than 20 µmol/kg.
For the molecule `O=C(Cc1ccc(Cl)c(Cl)c1)N1CCCC[C@H]1CN1CCCC1`, the ED50 worked out at 2.49 µmol/kg in assay [1] (setting [7]), 0.135 µmol/kg in assay [2] (setting [8]) and 0.056 µmol/kg in assay [3] (setting [9]). For the same molecule, in assay [6], the Ki came to 0.00031 µM.
As to `CNCC1c2ccccc2CCN1C(=O)Cc1ccc(Cl)c(Cl)c1` (racemic), the ED50 in assay [2] (setting [8]) is greater than 28 µmol/kg.
Regarding `O=C(Cc1ccc(Cl)c(Cl)c1)N1CCc2c([nH]c3ccccc23)C1CN1CCCC1` (stereo not drawn), in assay [2] (setting [8]), the ED50 was greater than 20 µmol/kg. For the same molecule, the Ki is greater than 1 µM in assay [5] and greater than 0.1 µM in assay [6].
As to `CN1CC[C@]23c4c5ccc(O)c4O[C@H]2[C@@H](O)C=C[C@H]3[C@H]1C5` [MORPHINE], the ED50 in assay [1] (setting [7]) worked out at 32.6 µmol/kg.
On to `O=C(Cc1ccc(C(F)(F)F)cc1)N1CCc2sccc2C1CN1CCCCC1` (stereo not drawn), for which the ED50 turned out to be 4.65 µmol/kg in assay [1] (setting [7]), 0.125 µmol/kg in assay [2] (setting [8]) and 0.024 µmol/kg in assay [3] (setting [9]). The Ki in assay [5] worked out at 0.42 µM; in assay [6], 0.0006 µM.
Turning to `CN(C)CC1c2ccccc2CCN1C(=O)Cc1ccc(Cl)c(Cl)c1.Cl` (racemic), the ED50 in assay [1] (setting [7]) was 2.88 µmol/kg; in assay [2] (setting [8]) it was 0.099 µmol/kg; in assay [4] it was 0.127 µM/kg.
As to `O=C(Cc1ccc(Br)cc1)N1CCc2ccccc2C1CN1CCCC1` (racemic), in assay [2] (setting [8]), the ED50 is 0.07 µmol/kg.
As to `CCO.CN(C)CC1c2ccccc2CCN1C(=O)Cc1ccc(Cl)c(Cl)c1.O=C(O)C(O)C(O)C(=O)O` (single isomer, unassigned; (-)), the ED50 came to 2.199 µM/kg in assay [1], 0.075 µM/kg in assay [2] and 0.042 µM/kg in assay [4]. The results for the Ki in assay [5] and in assay [6] were 0.293 µM and 0.00051 µM, respectively.
`CCCN(CCC)CC1c2ccccc2CCN1C(=O)Cc1ccc(Cl)c(Cl)c1` (racemic): in assay [2] (setting [8]), the ED50 is greater than 23 µmol/kg.
In the case of `O=C(Cc1ccc(Cl)c(Cl)c1)N1CCc2ccccc2C1CN1CCCCCC1` (stereo not drawn), the ED50 came out at 0.267 µmol/kg in assay [2] (setting [8]) and 0.083 µmol/kg in assay [3] (setting [9]).
With `O=C(Cc1ccc(C(F)(F)F)cc1)N1CCCC[C@H]1CN1CCCC1`, the ED50 in assay [1] (setting [7]) came to 3.29 µmol/kg; in assay [2] (setting [8]), 0.0373 µmol/kg; in assay [3] (setting [9]) it was 0.099 µmol/kg. For the same molecule, the Ki was determined as 2.34 µM in assay [5] and 0.00064 µM in assay [6].
As to `O=C(Cc1ccc(Cl)c(Cl)c1)N1CCc2[nH]c3ccccc3c2C1CN1CCCC1` (stereo not drawn), the ED50 in assay [2] (setting [8]) is greater than 20 µmol/kg. The results for the Ki in assay [5] and in assay [6] were greater than 1 µM and 0.1 µM, respectively.
Consider `CCN(CC)CC1c2ccccc2CCN1C(=O)Cc1ccc(Cl)c(Cl)c1` (racemic), for which the ED50 was found to be 3.37 µmol/kg in assay [1] (setting [7]) and 0.264 µmol/kg in assay [2] (setting [8]).
